From ChEMBL document CHEMBL2146437, “Burkholdines from Burkholderia ambifaria: antifungal agents and possible virulence factors” (J Nat Prod, 2012) come the findings set out here.

One may read the MIC as the least concentration at which growth counts as inhibited. Read a high MIC as a need for much substance.

Molecules are shown by their SMILES. ≈ marks a conversion by molar mass, not a printed value.

Data set [1] has as its system Candida albicans. Description: Antifungal activity against Candida albicans. The format is functional.
Data set [2] can be described thus: Toxicity in sheep erythrocytes assessed as concentration required to achieve 10% hemolysis after 1 hr by serial dilution method. Conditions: erythrocyte. The format is cell-based, Ovis aries. Summed up: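 Sheep erythrocytes as a 0.25% suspension in phosphate-buffered saline received compound in 2-fold serial dilutions and were held 1 h at 37 °C. Cells were then pelleted at 1000g for 5 min, and supernatant absorbance was read at 540 nm. The value is the concentration giving 10% hemolysis, reported as mean ± standard deviation of two independent measurements.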

Data set [3] can be described thus: Ratio of HC10 for sheep erythrocytes to MIC for Candida albicans. The format is functional.
The subject of data set [4] is Aspergillus niger. In words: Antifungal activity against Aspergillus niger. It counts as functional.
The test system of data set [5] is Saccharomyces cerevisiae. Description: Antifungal activity against Saccharomyces cerevisiae. The format is functional.
Data set [6] concerns Aspergillus niger. Description: Ratio of amphotericin-B MIC to compound MIC for Aspergillus niger. It counts as functional.

As to `CCCCCCCCCCC[C@H](O[C@@H]1OC[C@@H](O)[C@H](O)[C@H]1O)[C@H](O)[C@H](O)C[C@@H]1CC(=O)N[C@H](CO)C(=O)N[C@H]([C@H](O)c2ccc(O)cc2)C(=O)N[C@H](CC(N)=O)C(=O)NCC(=O)N[C@@H](CC(N)=O)C(=O)N[C@@H](CO)C(=O)N[C@@H]([C@H](O)C(N)=O)C(=O)N1`, the MIC in data set [1] is 12.5 µg/mL (≈ 10.2 µM); in data set [4], 12.5 µg/mL (≈ 10.2 µM); in data set [5], 0.4 µg/mL (≈ 0.325 µM). The HC10 in data set [2] turned out to be 10 µg/mL. For the same compound, the Ratio in data set [3] was determined as 1.

As to `CCCCCCCCCCC[C@H](O)[C@H](O)[C@H](O)C[C@@H]1CC(=O)N[C@H](CO)C(=O)N[C@H]([C@H](O)c2ccc(O)cc2)C(=O)N[C@H](CC(N)=O)C(=O)NCC(=O)N[C@@H](CC(N)=O)C(=O)N[C@@H](CO)C(=O)N[C@@H]([C@H](O)C(N)=O)C(=O)N1` (relative stereo), the MIC was determined as 12.5 µg/mL (≈ 11.4 µM) in data set [1], 1.6 µg/mL (≈ 1.46 µM) in data set [4] and 1.6 µg/mL (≈ 1.46 µM) in data set [5]. The HC10 in data set [2] worked out at 4.5 µg/mL. The Ratio in data set [3] came out at 0.4.

In the case of `C[C@@H]1[C@H](O)[C@@H](C)/C=C/C=C/C=C/C=C/C=C/C=C/C=C/[C@H](O[C@@H]2O[C@H](C)[C@@H](O)[C@H](N)[C@@H]2O)C[C@@H]2O[C@](O)(C[C@@H](O)C[C@@H](O)[C@H](O)CC[C@@H](O)C[C@@H](O)CC(=O)O[C@H]1C)C[C@H](O)[C@H]2C(=O)O` [AMPHOTERICIN B], the MIC in data set [1], in data set [4] and in data set [5] was 2.5 µg/mL (≈ 2.71 µM) each time.

As to `CCCCCCCCCCC[C@H](O[C@H]1OC[C@@H](O)[C@H](O)[C@H]1O)[C@H](O)[C@H](O)C[C@@H]1CC(=O)N[C@H](CO)C(=O)N[C@H]([C@H](O)c2ccc(O)cc2)C(=O)N[C@H](CCN)C(=O)NCC(=O)N[C@@H](CC(N)=O)C(=O)N[C@@H](CO)C(=O)N[C@@H]([C@H](O)C(N)=O)C(=O)N1` [BURKHOLDINE 1215], the MIC in data set [1], in data set [4] and in data set [5] was 0.15 µg/mL (≈ 0.123 µM) each time. In data set [2], the HC10 stood at 5 µg/mL. For the same compound, the Ratio in data set [3] worked out at 33.

On to `CCCCCCCCCCC[C@H](O[C@@H]1OC[C@@H](O)[C@H](O)[C@H]1O)[C@H](O)[C@H](O)C[C@@H]1CC(=O)N[C@H](CO)C(=O)N[C@H]([C@H](O)c2ccc(O)cc2)C(=O)N[C@H](CCN)C(=O)NCC(=O)N[C@@H](CC(N)=O)C(=O)N[C@@H](CO)C(=O)N[C@@H](CC(N)=O)C(=O)N1` [BURKHOLDINES 1119], for which the MIC in data set [1] was 0.4 µg/mL (≈ 0.333 µM); in data set [4], 0.1 µg/mL (≈ 0.0833 µM); in data set [5], 0.1 µg/mL (≈ 0.0833 µM). Besides, the HC10 in data set [2] was 15 µg/mL. The Ratio in data set [3] is 38; in data set [6], 25.

Consider `CCCCCCCCCCC[C@H](O[C@@H]1OC[C@@H](O)[C@H](O)[C@H]1O)[C@H](O)[C@H](O)C[C@@H]1CC(=O)N[C@H](CO)C(=O)N[C@H]([C@H](O)c2ccc(O)cc2)C(=O)N[C@H](CC(N)=O)C(=O)NCC(=O)N[C@@H](CC(N)=O)C(=O)N[C@@H](CO)C(=O)N[C@@H](CC(N)=O)C(=O)N1` [BURKHOLDINES 1213], for which the minimum inhibitory concentration (MIC) in data set [1] amounted to 31 µg/mL (≈ 25.5 µM); in data set [4], 2 µg/mL (≈ 1.65 µM); in data set [5], 2 µg/mL (≈ 1.65 µM). For the same compound, in data set [2], the HC10 came to 37 µg/mL. In data set [3], the Ratio is 1.
